# Bioassay records: PubChem, several laboratories
# Arr AP2 block – inhibitors of beta-arrestin/AP2 binding, primary screen, biochemical, GPCR trafficking, flow cytometry; 340,000 compounds, 0.31% hits; inhibition, % at 10 µM; beta-arrestin 1 C-terminal peptide binding to AP2 beta2-adaptin appendage (human); FITC-arrestin peptide / GST-AP2 beads; AP2 beta2 appendage carries R879A mutation;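 active means inhibition above a set limit, near 3 SD of compounds lacking own fluorescence, cut at about 54% in these data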;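 further: plate controls were DMSO wells for no effect and 5 µM unlabelled arrestin peptide for full effect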
#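 Test system: GST-tagged AP2 beta2-adaptin appendage (R879A) on 4 µm glutathione beads; also added: fluorescein-tagged arrestin peptide at 50 nM final; timing: 12 min plus 1 h, RT; signal: flow cytometry, FL1 (488/535 nm); read-out: percent drop in bead-associated FITC signal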
# B2AR ag – beta2AR agonists driving receptor internalization, primary screen, cell-based, FAP fluorogen, flow cytometry | response, % (concentration not given with the values) | Am2.2-beta2AR cells | Beta-2 adrenergic receptor (Homo sapiens), P07550 | 340,000 compounds, 0.43% hits;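 active means response above a set limit, near 3 SD of response in nonfluorescent compounds, cut at about 42% in these data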
# Rin1-Abl PPI inh – inhibitors of Rin1-Abl protein binding, primary screen, biochemical, TR-FRET | Tyrosine-protein kinase ABL1 (Homo sapiens) + Ras and Rab interactor 1 (Homo sapiens), … | inhibition, % at 7.35 µM | 360,000 compounds, 0.4% hits; in the data active means inhibition above about 5%, passing the limit was not always enough
# ABHD5-PLIN5 inh – ABHD5-PLIN5 interaction inhibitors, primary screen, cell lysate, split luciferase complementation, luminescence; Perilipin-5 (Homo sapiens) + 1-acylglycerol-3-phosphate O-acyltransferase ABHD5 (Homo …; 360,000 compounds, 0.78% hits; Split G. princeps luciferase complementation, 4 h; inhibition, % at 4 µM; AID 602281, 2012;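 active means inhibition above the mean inhibition across every tested compound plus 3 SD, cut at about 22% in these data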;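 further: 0% = DMSO only wells and the 100% control is not disclosed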
# MBD2 inh – inhibitors of MBD2 binding to methylated DNA, primary screen, biochemical, TR-FRET, DNA-binding domain, human. Methyl-CpG-binding domain protein 2 (Homo sapiens), Q9UBB5. MBD2 binding to methylated oligonucleotide. inhibition, % at 4.4 µM. 370,000 compounds, 0.31% hits. AID 686964, 2013; in the data active means inhibition above about 13%
# UHRF1 MBD2 ctr – UHRF1 methylated DNA binding inhibitors, primary screen, counter-screen for MBD2 inhibitor project, biochemical, TR-FRET, human UHRF1, single concentration | E3 ubiquitin-protein ligase UHRF1 (Homo sapiens), Q96T88 | UHRF1 binding to methylated oligo | inhibition, % at 4.4 µM | 370,000 compounds, 0.75% hits; in the data active means inhibition above about 21%;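 further: UHRF1 SRA domain binding a hemimethylated CpG hairpin DNA probe; 0% = median of test compound wells and 100% = reference inhibitor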
# Target sequence (Q96T88 whole entry, looked up, the tested form may be a part): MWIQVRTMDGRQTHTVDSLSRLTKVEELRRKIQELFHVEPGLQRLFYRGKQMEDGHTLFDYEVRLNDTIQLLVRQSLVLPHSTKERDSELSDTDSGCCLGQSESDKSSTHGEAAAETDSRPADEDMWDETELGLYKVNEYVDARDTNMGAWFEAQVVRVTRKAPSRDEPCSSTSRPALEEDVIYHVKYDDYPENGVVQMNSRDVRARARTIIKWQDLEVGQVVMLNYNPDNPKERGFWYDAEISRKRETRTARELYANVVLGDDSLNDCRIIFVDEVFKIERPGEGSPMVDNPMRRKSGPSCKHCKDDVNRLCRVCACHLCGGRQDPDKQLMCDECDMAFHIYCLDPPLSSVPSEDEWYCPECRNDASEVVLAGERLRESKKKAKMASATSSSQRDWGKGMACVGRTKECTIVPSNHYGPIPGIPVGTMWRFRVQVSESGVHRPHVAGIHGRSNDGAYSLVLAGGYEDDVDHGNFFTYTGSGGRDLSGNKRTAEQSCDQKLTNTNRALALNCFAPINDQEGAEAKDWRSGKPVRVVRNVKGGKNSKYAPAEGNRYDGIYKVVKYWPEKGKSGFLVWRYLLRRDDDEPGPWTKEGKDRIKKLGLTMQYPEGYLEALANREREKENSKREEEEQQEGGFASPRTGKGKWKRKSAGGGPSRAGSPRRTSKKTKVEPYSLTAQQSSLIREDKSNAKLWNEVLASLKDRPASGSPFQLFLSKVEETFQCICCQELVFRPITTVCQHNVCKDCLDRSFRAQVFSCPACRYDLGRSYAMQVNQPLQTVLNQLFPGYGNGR
# ABHD5-PLIN5 conf – ABHD5-PLIN5 interaction inhibitors, confirmation, biochemical, luminescence; inhibition, % at 4 µM; AID 651612, 2012; 2,200 compounds, 67% hits; shares compounds with ABHD5-PLIN5 inh; in the data active means inhibition above about 23%;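 further: 0% = DMSO vehicle wells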
# HNF4 split-luc – HNF4 dimerization inhibitors, counter-screen for ABHD5-PLIN5 interaction inhibitor project, biochemical, split-luciferase complementation, luminescence | shares compounds with ABHD5-PLIN5 inh | 2,200 compounds, 77% hits | inhibition, % at 4 µM;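 active means mean inhibition across replicate wells exceeding the computed hit threshold, cut at about 13% in these data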;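 further: light from luciferase halves that rejoin when HNF4 fusion proteins dimerize; 0% = DMSO only wells and the 100% control is not given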
# * marks the source's active call; other numbers are inactive results; . = no result shown. Rows were chosen to be rich in hits. Some 2.5% of all compounds tested hit in one or more screens of this group.
SMILES,Arr AP2 block,B2AR ag,Rin1-Abl PPI inh,ABHD5-PLIN5 inh,MBD2 inh,UHRF1 MBD2 ctr,ABHD5-PLIN5 conf,HNF4 split-luc
COc1ccc(C(=O)Cn2nc(CNc3ccc(Br)cc3)[n+]3c2CCCCC3)cc1,-15,-5,-4,37*,2,1,23*,14*
Cc1ccc(-c2nn(-c3ccccc3)cc2/C=C/C(=O)Nc2nccs2)cc1,5,0,1,-4,2,2,.,.
Oc1ccc(N=Nc2ccccc2)o1,-15,8,-1,41*,1,1,66*,68*
O=C(CSc1nnc(-c2ccccc2F)n1Cc1ccco1)Nc1ccccc1-c1ccccc1,.,.,.,.,4,-1,.,.
O=C(C=Cc1ccccc1)c1cccs1,-3,0,-1,59*,0,-2,71*,64*
CCOC(=O)c1cc2c(=O)n3ccccc3nc2n(Cc2ccco2)c1=NC(=O)c1ccccc1OC,18,14,-6,44*,-1,-3,20,73*
CN(C)c1ccc(C=C2C=C(c3ccccc3)OC2=O)cc1,.,.,-1,0,-5,-2,.,.
O=C(CSc1ccc(-c2cccs2)nn1)Nc1ccccc1,0,-7,-3,2,8,-1,.,.
COC(=O)c1cc(F)c(-n2cncn2)c(F)c1,-3,11,0,10,1,0,.,.
CCCN(C(=O)c1cc(S(=O)(=O)N2CCN(CC)CC2)ccc1Cl)C1CCS(=O)(=O)C1 (stereo not drawn),16,9,1,26*,-1,0,4,3
O=S(=O)(/N=S1\CC=CCN1S(=O)(=O)c1ccccc1)c1ccccc1 (stereo not drawn),-16,-4,4,92*,-3,-1,17,85*
COC(=O)c1c(NC(=S)NN2CCN(C)CC2)sc2c1CCC(C)C2 (stereo not drawn),27,29,4,25*,9,2,6,4
Cc1cc(C)c2sc(N(CCCN(C)C)C(=O)COc3ccc(Cl)cc3)nc2c1,-3,23,-1,21,2,4,.,.
CCCCOC(=O)c1ccc(NC(=O)COC(=O)CN2C(=O)NC3(CCCC3)C2=O)cc1,-10,0,2,3,-4,0,.,.
CCSc1ccc2c(c1)N(CCCN1CCN(C)CC1)c1ccccc1S2,2,29,-2,24*,-3,-2,36*,8
N#Cc1ccc(C(C(=O)NC2CCCCC2)n2c(=O)c(-c3ccco3)nc3ccccc32)cc1 (stereo not drawn),.,.,.,82*,-1,-3,84*,32*
Cc1ccccc1Cn1cc(CN2[C@@H](CC(C)C)COc3cc(Br)ccc3S2(=O)=O)nn1,.,.,.,.,-1,-1,.,.
Cc1ccc(-c2csc(NC(=O)C[n+]3cc(-c4ccc(C)cc4)n4c3CCC4)n2)cc1,-4,3,-4,25*,0,-1,10,3
CCOC(=O)c1sc(=S)n(-c2ccccc2)c1SC,-4,-2,-3,-1,3,5,.,.
O=C(NCc1ccccc1)C(CCc1ccccc1)n1c(=O)c(-c2ccccc2)nc2ccccc21 (stereo not drawn),.,.,.,38*,-1,1,41*,28*
COc1ccc2[nH]cc(C(C)c3ccccc3O)c2c1 (stereo not drawn),.,.,.,.,2,-1,.,.
O=C1OC(/C(=C\Nc2ccc(F)cc2F)[N+](=O)[O-])c2ccccc21 (stereo not drawn),-13,0,-1,54*,0,3,25*,61*
COC(=O)[C@@]1(Cc2ccc(OC)cc2)[C@@H]2C(=CC(=O)[C@H]2CC(=O)C(=O)N2CCCC2)CN1C(=O)c1ccccc1,7,17,1,33*,.,.,63*,49*
CC(C)CNC(=O)C1CSCCS(=O)(=O)N1Cc1ccc(F)cc1 (stereo not drawn),.,.,.,.,0,-2,.,.
CCCCCCCCCc1conc1C(=O)CP(=O)(OC)OC,.,.,.,1,-5,-1,.,.
SMILES,Arr AP2 block,B2AR ag,Rin1-Abl PPI inh,ABHD5-PLIN5 inh,MBD2 inh,UHRF1 MBD2 ctr,ABHD5-PLIN5 conf,HNF4 split-luc
CCOC(=O)c1cc2c(=O)n3cccc(C)c3nc2n(Cc2ccco2)c1=NC(=O)c1ccc(C)cc1,-18,-6,2,-7,.,.,.,.
C/C(=N/NC(=O)Cc1cccs1)c1cccc([N+](=O)[O-])c1,.,.,.,.,-6,-2,.,.
CC(=O)Nc1ccc(S(=O)(=O)Oc2cccc(/C=C3\SC(N)=NC3=O)c2)cc1,16,3,3,28*,1,-5,35*,22*
COc1ccc(C#Cc2ccc3c(c2)[C@H]2[C@H](CCN2S(=O)(=O)c2ccccc2F)[C@H](CO)N3C)cc1,.,.,.,.,-8,-1,.,.
COC(=O)[C@]12C=CCN1[C@H](c1ccc(OC)c(OC)c1)c1c(c3ccccc3n1S(=O)(=O)c1ccc(C)cc1)C2,.,.,.,.,-5,-2,.,.
Cc1ccccc1NC(=O)Cc1nc(COC(=O)c2ccc(S(C)(=O)=O)c([N+](=O)[O-])c2)cs1,8,5,3,27*,.,.,35*,42*
C=CCn1c(=S)[nH]c2scc(-c3ccc(C)o3)c2c1=O,12,11,3,32*,0,-2,22,66*
O=C(CSc1nnc(COc2ccccc2)n1Cc1ccco1)Nc1ccc(OCc2ccccc2)cc1,.,.,.,.,-5,1,.,.
COc1cccc(/C=C/C(=O)c2cccc([N+](=O)[O-])c2)c1OC,21,17,1,85*,1,-1,101*,97*
O=C(NNC(=O)c1ccccc1-c1ccccc1C(=O)O)c1ccccc1,10,3,-4,8,0,1,.,.
CCOC(=O)N1CCN(C(=O)C[C@H]2C[C@@]3(C(=O)OC)C(=C[C@H](C(C)C)O[C@@H]3C3CC3)N(CCC3=CCCCC3)C2=O)CC1,.,.,.,.,1,0,.,.
O=C(CSc1ccccc1)NC1CCCCN(Cc2cccc(Cl)c2)C1=O (stereo not drawn),.,.,.,.,1,-1,.,.
COC(=O)c1ccc2nc(-c3ccccc3)c(Cc3cccc(Cl)c3)n2c1,.,.,.,.,8,15,.,.
